For assay [1], the target named is preformed Aβ40 aggregates (Homo sapiens, UniProt P05067). The assay is classed as biochemical. The settings on record: metal-free and metal-treated conditions.
In assay [2] the target is T1, metal-free Aβ40 monomer (Homo sapiens, UniProt P05067). In words: 2D SOFAST-HMQC NMR with metal-free monomeric Aβ40. It counts as binding. To be noted: [Aβ40] 80 μM; compound 800 μM (10 equiv); pH 7.4; 10 °C. An outline of the steps: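 Uniformly ¹⁵N-labeled monomeric Aβ40 (80 μM) with test compound at 0 or 800 μM in 20 mM phosphate buffer, pH 7.4, 50 mM NaCl, 7 % (v/v) D₂O, at 10 °C. 2D ¹H–¹⁵N SOFAST-HMQC spectra were recorded at 900 MHz with a cryogenic probe. Per-residue chemical shift perturbations were plotted against the average CSP with standard deviation; unresolved residues were excluded.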
T1 sequence (P05067 672-711 limits assumed): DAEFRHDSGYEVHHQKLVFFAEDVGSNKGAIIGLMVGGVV

Assay [3] in a line: TEAC assay in M17 cell lysates. The assay is classed as biochemical. The settings on record: relative to Trolox. An outline of the steps:
(§1)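 Radical scavenging was measured by the test compound's quenching of pre-formed ABTS cation radicals (ABTS•⁺). The read-out was absorbance on a microplate reader, and capacity was expressed as Trolox equivalents.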

Another assay in a line: TEAC assay in EtOH. The settings on record: relative to Trolox. The assay is classed as biochemical. An outline of the steps: as §1
In assay [4] the target is T2, metal-free Aβ40 (Homo sapiens, UniProt P05067). The assay is described as follows: ESI-MS of metal-free Aβ40 incubated with compound. It counts as binding. To be noted: [Aβ40] 10 μM; [L2-b2] 50 μM; pH 7.5; 37 °C; 6 h.
T2 sequence (P05067 672-711 limits assumed): as above
Assay [5] concerns the target preformed Aβ42 aggregates (Homo sapiens, UniProt P05067). The assay is classed as biochemical. The settings on record: metal-free and metal-treated conditions.
The test system of assay [6] is SK-N-BE(2)-M17 (M17) cells. The assay is described as follows: Viability of cells treated with metal-free Aβ or metal–Aβ followed by compound. To be noted: [Aβ] 10 μM, [CuCl2 or ZnCl2] 10 μM, [L2-b2] 20 μM, MTT. It counts as cell-based, human. An outline of the steps: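 SK-N-BE(2)-M17 neuroblastoma cells were first exposed to metal-free Aβ40 or Aβ42, or to Aβ premixed with CuCl2 or ZnCl2. Test compound was added afterwards. Viability was measured by MTT absorbance on a microplate reader and expressed as % of cells given DMSO only (0–1 %, v/v).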

Another assay deals with Aβ42 (Homo sapiens, UniProt P05067). The assay is classed as biochemical. The settings on record: inhibition experiment; vs compound-free and L2-b1-treated conditions. An outline of the steps:
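Aβ42 (25 μM) was incubated with test compound (50 μM), either metal-free or with CuCl2 or ZnCl2 (25 μM). Cu samples were at pH 6.6; metal-free and Zn samples at pH 7.4. Incubation was at 37 °C with constant agitation. Size distribution was read by gel/Western blot with anti-Aβ antibody 6E10, and morphology by TEM of the same samples.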

The target of a further assay is Cu^II–Aβ40 (Homo sapiens, UniProt P05067). In words: nESI-MS and MS/MS of Aβ40 incubated with Cu^II and compound. The assay is classed as biochemical. To be noted: [Aβ40] 20 μM; [CuCl2] 20 μM; [L2-b2] 120 μM; pH 7.5; 37 °C; 30 min.
Sequence of Cu^II–Aβ40 (P05067 672-711 limits assumed): as above
The target in a further assay is Aβ40 (Homo sapiens, UniProt P05067). It counts as biochemical. The settings on record: inhibition experiment; vs compound-free and L2-b1-treated conditions.
Sequence of Aβ40 (P05067 672-711 limits assumed): as above
For assay [7], the target named is T1, metal-free Aβ40 monomer. The settings on record: ref 4e; cited from earlier work.
The subject of assay [8] is metal-free Aβ and metal–Aβ. To be noted: ref 4b,f; cited from earlier work.
The target of assay [9] is T2, metal-free Aβ40. The settings on record: ref 4b,f; cited from earlier work.

SMILES strings stand for the structures. Like-named read-outs stand apart in the source and are kept apart here.

Sequence of preformed Aβ40 aggregates (P05067 672-711 limits assumed): as above
Sequence of Aβ42 (P05067 672-713 limits assumed): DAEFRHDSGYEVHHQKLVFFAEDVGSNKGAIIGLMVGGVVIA
Sequence of preformed Aβ42 aggregates (P05067 672-713 limits assumed): as above

`c1ccc(CNCc2ccccn2)nc1` [DPA1, bis(pyridin-2-ylmethyl)amine, reference compound]: the “Disaggregation of preformed Aβ40 aggregates (gel/Western blot)” value in [1] was “could not detectably disaggregate preformed Aβ40 aggregates”.
The same measure, in the same setting: the value for `CN(C)c1ccc(CNCc2ccc(N(C)C)cn2)nc1` [DPA2, 6-((((5-(dimethylamino)pyridin-2-yl)methyl)amino)methyl)-N,N-dimethylpyridin-3-amine] was “could not detectably disaggregate preformed Aβ40 aggregates”.
Take `CN(C)c1ccc(CNc2ccccc2)nc1` [L2-b1, N,N-dimethyl-6-((phenylamino)methyl)pyridin-3-amine]: at metal-free Aβ40 monomer [2], the “Interaction with metal-free Aβ40 monomer (CSP)” value is on record as “weak interactions with metal-free Aβ”. Besides, the TEAC value was determined as 0.7 ± 0.1 in assay [3] and 0.8 ± 0.1 in the assay “TEAC assay in EtOH”. In addition, the “Disaggregation of preformed Aβ40 aggregates (gel/Western blot)” value in [1] was “could not detectably disaggregate preformed Aβ40 aggregates”.
As to `CN(C)c1ccc(NCc2ccc(N(C)C)cn2)cc1` [L2-b2, N^1-((5-(dimethylamino)pyridin-2-yl)methyl)-N^4,N^4-dimethylbenzene-1,4-diamine], the “Interaction with metal-free Aβ40 monomer (CSP)” value on metal-free Aβ40 monomer [2] is recorded as “weak interactions with metal-free Aβ”. Also, the “Interaction with metal-free Aβ (ESI-MS)” value at metal-free Aβ40 [4] is given as “forming a covalent adduct of Aβ–cationic imine”. In addition, the “Disaggregation of preformed Aβ42 aggregates (gel/Western blot)” value in assay [5] was “dismantle preformed metal-free and metal-treated Aβ42 aggregates”. In addition, the figures for the TEAC value (in [3]; in the assay “TEAC assay in EtOH”) were 1.1 ± 0.1 and 1.9 ± 0.1, respectively. Moreover, in assay [6], the “Effect on toxicity triggered by metal-free Aβ and metal–Aβ in living cells” value was “possibly alleviate toxicity triggered by metal-free Aβ and metal–Aβ in living cells”. The “Disaggregation of preformed Aβ40 aggregates (gel/Western blot)” value in assay [1] is “displayed various-sized peptide aggregates to different degrees”. In addition, the “Morphology of resultant Aβ42 aggregates (TEM)” value at Aβ42 was “more amorphous aggregates and/or smaller fibrils”. Also, the “Mass loss of Aβ40 compared to apo Aβ40 (degraded Aβ)” value on Cu^II–Aβ40 was 89.1 (± 0.1) Da. Besides, the “Morphology of resultant Aβ40 aggregates (TEM)” value at Aβ40 is “more amorphous aggregates and/or smaller fibrils”.
On to `CN(C)c1ccc(NCc2ccccn2)cc1` [L2-b, N^1,N^1-dimethyl-N^4-(pyridin-2-ylmethyl)benzene-1,4-diamine], for which, at metal-free Aβ40 monomer [7], the “Interaction with metal-free Aβ40 monomer (CSP)” value was “weak interactions with metal-free Aβ”. Further, in assay [8], the “Reactivity toward metal-free Aβ and metal–Aβ aggregation pathways” value was “reactivity only for metal–Aβ species”. On metal-free Aβ40 [9], the “Interaction with metal-free Aβ” value is on record as “unable to interact with metal-free Aβ”.
Take `NCc1ccccn1` [PMA1, pyridin-2-yl-methanamine, reference compound]: the “Disaggregation of preformed Aβ40 aggregates (gel/Western blot)” value in [1] is given as “could not detectably disaggregate preformed Aβ40 aggregates”.
`CN(C)c1ccc(CN)nc1` [PMA2, 6-(aminomethyl)-N,N-dimethylpyridin-3-amine, reference compound]: the “Disaggregation of preformed Aβ40 aggregates (gel/Western blot)” value in [1] is listed as “could not detectably disaggregate preformed Aβ40 aggregates”.

These data come from article PMC5826595 (Chemistry (Weinheim an der Bergstrasse, Germany), 2017).
